What all share (format): cell-based
One assay addresses T1, rP2X7-R125A/I214A (Rattus norvegicus, UniProt Q64663, I214A/R125A).
T1 sequence (Q64663 1-595 R125A/I214A): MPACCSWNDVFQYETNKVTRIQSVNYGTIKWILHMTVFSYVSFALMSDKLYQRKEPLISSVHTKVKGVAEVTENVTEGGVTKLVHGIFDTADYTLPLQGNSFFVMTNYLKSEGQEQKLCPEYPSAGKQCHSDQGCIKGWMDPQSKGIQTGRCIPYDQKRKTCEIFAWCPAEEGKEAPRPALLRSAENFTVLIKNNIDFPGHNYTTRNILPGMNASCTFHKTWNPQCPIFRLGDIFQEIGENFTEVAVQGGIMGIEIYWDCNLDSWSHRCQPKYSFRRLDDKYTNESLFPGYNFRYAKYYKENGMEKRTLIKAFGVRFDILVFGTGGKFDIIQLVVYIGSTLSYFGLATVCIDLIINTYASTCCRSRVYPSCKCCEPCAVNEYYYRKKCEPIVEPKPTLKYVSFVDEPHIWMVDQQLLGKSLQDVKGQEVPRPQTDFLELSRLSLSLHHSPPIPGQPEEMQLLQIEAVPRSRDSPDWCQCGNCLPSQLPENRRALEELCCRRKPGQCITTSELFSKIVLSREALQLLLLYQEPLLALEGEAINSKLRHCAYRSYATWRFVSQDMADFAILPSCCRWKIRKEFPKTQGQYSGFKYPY
Put plainly: TEVC dose response. The note with it: read-out: EC50 (apparent affinity), mean ± SD, triplicate. Put shortly:
(§1)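 TEVC was run on Xenopus oocytes ~20 h after injection of wild-type or mutant rP2X7 mRNA, in pH 7.4 HEPES buffer with 0.1 mM flufenamic acid. Receptors were facilitated at 100 µM before recording. Dilution series: ATP 1.5 mM–2 µM (7 points), BzATP 300–0.14 µM (8 points). Responses were normalized to the largest concentration, fitted by nonlinear regression for EC50, and averaged across triplicates (mean ± SD).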

For assay [1], the target named is T2, rP2X7-R125A (Rattus norvegicus, UniProt Q64663, R125A).
T2 sequence (Q64663 1-595 R125A): T1 sequence (Q64663 1-595 R125A/I214A) with A214I
Put plainly: TEVC dose response. The note with it: read-out: EC50 (apparent affinity), mean ± SD, triplicate. In outline:
as §1

The next assay concerns the target T3, rP2X7-R125A/Q143A (Rattus norvegicus, UniProt Q64663, Q143A/R125A).
T3 sequence (Q64663 1-595 R125A/Q143A): T1 sequence (Q64663 1-595 R125A/I214A) with Q143A, A214I
Put plainly: TEVC deactivation time. Conditions: after 100 μM ATP or 10 μM BzATP. Put shortly: (§2)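 Xenopus oocytes injected with 50 nL of 10 ng/µL mutant rP2X7 mRNA, expressed ~20 h, clamped in pH 7.4 HEPES buffer with 0.1 mM flufenamic acid and EDTA. Currents were evoked by 100 µM ATP or 10 µM BzATP. τ is the time for current to return to 63% of baseline after agonist removal, from a one- or two-phase decay fit. Done in triplicate over first to third applications per oocyte; mean ± SD.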

Assay [2] deals with T2, rP2X7-R125A. The assay can be described thus: TEVC deactivation time. Conditions: after 100 μM ATP or 10 μM BzATP. Put shortly:
as §2

The next assay addresses T4, rP2X7-Q143A (Rattus norvegicus, UniProt Q64663, Q143A).
T4 sequence (Q64663 1-595 Q143A): T1 sequence (Q64663 1-595 R125A/I214A) with A125R, Q143A, A214I
The assay can be described thus: TEVC deactivation time. The note with it: after 100 μM ATP or 10 μM BzATP. Put shortly: as §2

Residue numbers refer to the chain shown, from its start.

A word on the EC50: it is the concentration needed to bring the measured effect to its halfway point. As to `Nc1ncnc2c1ncn2[C@@H]1O[C@H](COP(=O)(O)OP(=O)(O)OP(=O)(O)O)[C@@H](O)[C@H]1O` [ATP], the EC50 at rP2X7-R125A/I214A is 77 ± 10 µM; on rP2X7-R125A [1], 41 ± 14 µM. Further, the “deactivation lifetime τ” value is 1.8 ± 0.1 s at rP2X7-R125A/Q143A, 3.5 ± 0.6 s at rP2X7-R125A [2] and 1.2 ± 0.1 s on rP2X7-Q143A.

For the compound BzATP, the figures for the EC50 at rP2X7-R125A/I214A and at rP2X7-R125A [1] were 14 ± 2 µM and 5 ± 1 µM, respectively. Further, the “deactivation lifetime τ” value on rP2X7-R125A/Q143A worked out at 2.5 ± 1.1 s; on rP2X7-R125A [2], 18 ± 3.7 s; at rP2X7-Q143A it was 7.1 ± 0.6 s.

For the origin of these results see publication PMC11303814 (Nature Communications, 2024).
